Experimental data from ChEMBL document CHEMBL1157434, “2-Aminopropane-1,2,3-tricarboxylic acid: Synthesis and co-crystallization with the class A beta-lactamase BS3 of Bacillus licheniformis” (Bioorg Med Chem Lett, 2008).

Assays:
[1] = Inhibition of Bacillus licheniformis beta-lactamase BS3 in 25 mM acetate buffer at pH 5
Method in brief: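 Purified BS3 (1–100 nM) mixed with inhibitor and the chromogenic substrate nitrocefin. Ki obtained from a plot of V0/Vi (uninhibited over inhibited hydrolysis rate) against inhibitor concentration. Three independent runs.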

[2] = Inhibition of beta-lactamase TEM1 in 25 mM acetate buffer at pH 5
Method in brief: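 Hydrolysis rates were measured without and with inhibitor at varying concentrations. Ki was derived from a plot of V0/Vi against inhibitor concentration. Performed three times.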

[3] = Inhibition of beta-lactamase TEM1 in 50 mM phosphate buffer at pH 7.2 at 0.2 mM
[4] = tested on: beta-lactamase BcII (Bacillus cereus); assay: Inhibition of Bacillus cereus beta-lactamase Bc2 in 50 mM phosphate buffer at pH 7.2 at 100 uM; values are per cent of control
Enterobacter cloacae = assay: Inhibition of Enterobacter cloacae beta-lactamase P99 in 50 mM phosphate buffer at pH 7.2 at 100 uM; values are per cent of control
[5] = target: T1, Imipenem-hydrolyzing beta-lactamase (Enterobacter cloacae) (UniProt P52663); assay: Inhibition of Enterobacter cloacae beta-lactamase NMCA in 50 mM phosphate buffer at pH 7.2 at 100 uM; values are per cent of control
T1 sequence (whole entry): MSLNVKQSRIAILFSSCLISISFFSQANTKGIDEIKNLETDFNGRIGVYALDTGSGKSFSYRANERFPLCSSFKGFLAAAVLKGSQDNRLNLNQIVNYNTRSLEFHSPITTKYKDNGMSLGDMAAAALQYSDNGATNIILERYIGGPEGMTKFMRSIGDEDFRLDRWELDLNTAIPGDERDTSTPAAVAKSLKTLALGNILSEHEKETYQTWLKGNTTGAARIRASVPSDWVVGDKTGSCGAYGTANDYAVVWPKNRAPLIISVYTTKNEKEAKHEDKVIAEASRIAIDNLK

Bacillus licheniformis = assay: Inhibition of Bacillus licheniformis beta-lactamase BS3 in 50 mM phosphate buffer at pH 7.2 at 100 uM; values are per cent of control
[6] = target: Beta-lactamase OXA-10 (Pseudomonas aeruginosa) (UniProt P14489); assay: Inhibition of Pseudomonas aeruginosa beta-lactamase Oxa-10 in 50 mM phosphate buffer at pH 7.2 at 100 uM; values are per cent of control
[7] = Inhibition of beta-lactamase TEM1 in 50 mM phosphate buffer at pH 7.2 at 2 mM

Beta-lactamase OXA-10 (Pseudomonas aeruginosa), sequence (P14489 whole entry): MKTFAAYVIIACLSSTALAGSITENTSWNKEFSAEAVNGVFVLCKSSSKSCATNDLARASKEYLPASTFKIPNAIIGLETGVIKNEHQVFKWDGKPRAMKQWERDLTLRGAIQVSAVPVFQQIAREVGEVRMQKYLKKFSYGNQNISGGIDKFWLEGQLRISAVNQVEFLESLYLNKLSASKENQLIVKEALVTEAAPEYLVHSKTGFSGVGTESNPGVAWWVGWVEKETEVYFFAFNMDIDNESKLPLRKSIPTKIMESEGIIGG

Ki [2] | residual activity [3] | residual activity [4] | residual activity (Enterobacter cloacae) | residual activity [5] | residual activity (Bacillus licheniformis) | residual activity [6] | residual activity [7] | Structure (SMILES) | Ki [1]
1500 µM | – | – | – | – | – | – | – | O=C(O)CC(C(=O)O)C(O)C(=O)O (stereo unspecified) [ISOCITRATE] | 2200 µM
– | 71% | 92% | 87% | 60% | 82% | 98% | – | CCOC(=O)CC(N)(CC(=O)OCC)C(=O)OCC | –
150 µM | – | – | 81% | 94% | 88% | 100% | 95% | NC(CC(=O)O)(CC(=O)O)C(=O)O | –

Structure (SMILES) | Ki [2] | residual activity [3] | residual activity [4] | residual activity (Enterobacter cloacae) | residual activity [5] | residual activity (Bacillus licheniformis) | residual activity [6] | residual activity [7] | Ki [1]
O=C(O)CC(O)(CC(=O)O)C(=O)O [CITRIC ACID] | 730 µM | – | – | – | – | – | – | – | 490 µM
